Results as given in ChEMBL document CHEMBL1136777, “Synthesis, anticancer activity, and inhibition of tubulin polymerization by conformationally restricted analogues of lavendustin A” (J Med Chem, 2003).

Columns and labels:
[1] = test system: SF-539; assay: Antiproliferative activity against human CNS SF-539 cell line; format: functional
Method in brief: (§1)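 Adherent lines grown in RPMI 1640 with 5% fetal bovine serum and 2 mM L-glutamine, plated at 5000–40 000 cells/well and preincubated 24 h. Five drug concentrations were added for 48 h at 37 °C. Cells were fixed with cold TCA (10% final), stained with sulforhodamine B, and read at 515 nm. GI50 is the concentration giving 50% reduction in net protein increase relative to time-zero wells.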

[2] = test system: HCT-116; assay: Antiproliferative activity against human colon HCT116 cell line; format: functional; method in brief: as §1
[3] = test system: CCRF-CEM; assay: Antiproliferative activity against human leukemia CCRF-CEM cell line; format: functional
Method in brief: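 Suspension leukemia line grown in RPMI 1640 with 5% fetal bovine serum and 2 mM L-glutamine and preincubated 24 h. Drug was given at five concentrations for 48 h at 37 °C. Settled cells were fixed with 80% TCA (16% final), stained with sulforhodamine B, and read at 515 nm. GI50 was set at 50% reduction in net protein increase versus time-zero wells.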

[4] = test system: HOP-62; assay: Antiproliferative activity against human lung HOP-62 cell line; format: functional; method in brief: as §1
[5] = test system: UACC-62; assay: Antiproliferative activity against human melanoma UACC-62 cell line; format: functional; method in brief: as §1
[6] = test system: SN12C; assay: Antiproliferative activity against human renal SN12C cell line; format: functional; method in brief: as §1
[7] = test system: DU-145; assay: Antiproliferative activity against human prostate DU-145 cell line; format: functional; method in brief: as §1
[8] = Mean graph midpoint for growth inhibition of all human cancer cells was determined; format: functional, Cancer cell lines; design: unit: µM
Method in brief: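 Average of GI50 values over about 55 cell lines from the 48-h sulforhodamine B growth assay. Test range was 10^-4 to 10^-8 M, and values beyond it were set to those limits. Compounds with a first MGM of 10 μM or less were tested a second time and a standard deviation was calculated.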

[9] = target: Tubulin (Bos taurus, UniProt Q6B856+Q862F3); assay: Inhibition of tubulin polymerization was determined at 1.2 mg/mL concentration; format: functional
[10] = test system: OVCAR-3; assay: Antiproliferative activity against human ovarian OVCAR-3 cell line; format: functional; method in brief: as §1
[11] = test system: MDA-MB-435 (Homo sapiens); assay: Antiproliferative activity against human breast MDA-MB-435 cell line

Chain of Tubulin (Q6B856 whole entry): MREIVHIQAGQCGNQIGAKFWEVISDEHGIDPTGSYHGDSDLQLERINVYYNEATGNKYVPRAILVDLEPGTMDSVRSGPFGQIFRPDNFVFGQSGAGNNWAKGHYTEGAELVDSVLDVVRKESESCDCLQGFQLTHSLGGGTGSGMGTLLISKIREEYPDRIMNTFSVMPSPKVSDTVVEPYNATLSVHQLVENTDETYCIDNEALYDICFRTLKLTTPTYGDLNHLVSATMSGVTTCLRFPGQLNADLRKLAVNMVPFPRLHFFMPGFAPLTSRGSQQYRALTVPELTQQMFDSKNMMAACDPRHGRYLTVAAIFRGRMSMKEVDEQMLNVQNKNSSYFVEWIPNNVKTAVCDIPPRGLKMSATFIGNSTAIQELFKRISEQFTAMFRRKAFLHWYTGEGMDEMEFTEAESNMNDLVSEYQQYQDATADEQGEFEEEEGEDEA
Chain of Tubulin (Q862F3 whole entry): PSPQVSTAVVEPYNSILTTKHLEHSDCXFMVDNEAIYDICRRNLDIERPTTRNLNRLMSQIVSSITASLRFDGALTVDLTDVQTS

Compound	GI50 [1] [µM]	GI50 [2] [µM]	GI50 [3] [µM]	GI50 [4] [µM]	GI50 [5] [µM]	GI50 [6] [µM]	GI50 [7] [µM]	MGM [8]	IC50 [9] [µM]	GI50 [10] [µM]	GI50 [11] [µM]
O=C(NCCc1ccc(F)cc1)c1cc(/C=C\c2cc(O)ccc2O)ccc1O	3.8	3.8	1.3	6.3	2.3	4	15.2	3.5	4.2	2.1	12.9
COC(=O)c1cc(/C=C\c2cc(OC)ccc2OC)ccc1OC	10.6	20.1		32.9	14.8	30.2	18.1	15.5	> 40	4.9	10.9
O=C(NCCc1ccccc1)c1cc(CCc2cc(O)ccc2O)ccc1O		12.5		13.9	11	49.8	14.5	6.4	5.5	4.4	3.9
COC(=O)c1cc(C#Cc2cc(OC)ccc2OC)ccc1OC	81.1	37.7	36.8		29.3	37.9	43.6	30.9	> 40	13.6	> 100
CCCCCCNC(=O)c1cc(/C=C/c2cc(O)ccc2O)ccc1O									5		
O=C(NCCc1ccc(F)cc1)c1cc(CCc2cc(O)ccc2O)ccc1O	1.8	1	0.4	2.6	2.8	2.1	8	2.8	9.7	1	2.3
O=C(NCCc1ccccc1)c1cc(/C=C/c2cc(O)ccc2O)ccc1O	2.4	1.8	2.1	9.3	2	5.1	10.1	3.8	4	2.9	4
O=C(NCCc1ccc(F)cc1)c1cc(/C=C/c2cc(O)ccc2O)ccc1O	2.2	1.9	1.8	8.8	2.1	5.6	11	3.5	2.9	2.7	3.8
COc1ccc(OC)c(CC(=O)c2ccc(O)c(C(=O)NCCc3ccc(F)cc3)c2)c1		4	2.4	1.5	4	4.3	1.7	3.6	1.4	1.4	0.6
COc1ccc(OC)c(CCc2ccc(O)c(C(=O)NCCc3ccc(F)cc3)c2)c1	3.2	5.3	3.2	15	6.6	15.8	4.2	6.9	1.4	3.2	0.5
CCCCCCNC(=O)c1cc(C#Cc2cc(OC)ccc2OC)ccc1OC	> 100	6.9	7.9	11.8	56.8	> 100	> 100	31.6	> 40	> 100	> 100
O=C(NCCc1ccc(F)cc1)c1cc(NCc2cc(O)ccc2O)ccc1O	9.2	9.2	0.29	12	7.8	7.7	18	0.35	6.4	11	13
O=C(NCCc1ccccc1)c1cc(/C=C\c2cc(O)ccc2O)ccc1O	1.6	3.5	0.2	3	2.1	6.8	1.8	1.4	5.4	1	1.7
COc1ccc(OC)c(C#Cc2ccc(OC)c(C(=O)NCCc3ccc(F)cc3)c2)c1		4.7	4.7	4.9	6	> 100	> 100	11.5	> 40		1.2
COc1ccc(OC)c(C#Cc2ccc(OC)c(C(=O)O)c2)c1	38.5	32.3	55	25.6	22.6	38.2	26.9	18.6	> 40	24.4	8.8
O=C(NCCc1ccccc1)c1cc(C#Cc2cc(O)ccc2O)ccc1O	9.6	10.5	0.3	10.3	1.9	5.7	12.7	3.8	3.7	2.8	2.9
CCCCCCNC(=O)c1cc(CCc2cc(O)ccc2O)ccc1O	2.2	3.6	5.1	7.4	3.3	2.2	7.4	4.4	6.2	2.4	3.2
COc1ccc(OC)c(/C=C\c2ccc(OC)c(C(=O)NCCc3ccc(F)cc3)c2)c1	5.9	3.8	3.4	8.1	3.5	6.4	> 100	4.5	> 40	4.2	2.1
CCCCCCNC(=O)c1cc(/C=C\c2cc(OC)ccc2OC)ccc1OC	23.6	21.1	24.7	31.9	25	63.1	45.6	16.6	> 40	16.1	10.3
COc1ccc(OC)c(/C=C\c2ccc(OC)c(C(=O)NCCc3ccccc3)c2)c1	> 100	47.3	12.3	> 100	16.4	> 100	> 100	38.9	> 40	5	3
COc1ccc(OC)c(C#Cc2ccc(OC)c(C(=O)NCCc3ccccc3)c2)c1	> 100	12		> 100	24.4	> 100	> 100	40.7	> 40	6.7	2.5
CCCCCCNC(=O)c1cc(/C=C\c2cc(O)ccc2O)ccc1O	3.3	3.9	1.2	8.3	5.8	11.6	10.5	4.1	4.2	1.7	4.5
